From ChEMBL document CHEMBL3611971, “Multifunctional novel Diallyl disulfide (DADS) derivatives with β-amyloid-reducing, cholinergic, antioxidant and metal chelating properties for the treatment of Alzheimer's disease” (Bioorg Med Chem, 2015) come the findings set out here.

Each structure is given as a SMILES string. A value given as a limit tells only on which side of the number the result lay.

The target of one data set is Cholinesterase (Equus caballus, UniProt P81908). Kind of data set: Inhibition of equine serum BuChE using DTNB as substrate incubated for 5 mins prior to substrate addition measured after 2 mins by Ellman's method.
The target in another data set is Acetylcholinesterase (Electrophorus electricus, UniProt O42275). The data set can be described thus: Inhibition of electric eel AChE using DTNB as substrate incubated for 5 mins prior to substrate addition measured after 2 mins by Ellman's method.
For data set [1], the target named is Amyloid-beta precursor protein (Homo sapiens) (UniProt P05067). The conditions noted are these: at 25 µM.
The nature of data set [2]: Metal chelating activity of the compound assessed as reduction of Cu2+-induced amyloid beta (1 to 42) (unknown origin) aggregation at 50 uM after 24 hrs by thioflavin-T-based fluorescence assay relative to control. It is filed as physicochemical. In a few lines: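 Aβ1–42 was HFIP-treated, dried, and held as DMSO stock. Diluted in […] (pH 6.6) with […]; 25 μM peptide incubated with or without 25 μM Cu2+ and 50 μM compound, 37 °C, 24 h.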

Data set [3] can be described thus: Metal chelating activity of the compound assessed as reduction of Cu2+-amyloid beta (1 to 42)-complex induced H2O2 production from ascorbate at 800 nM after 30 mins by HRP/Amplex Red assay relative to control. It counts as physicochemical. Also on record: scale not given: the % may be the effect or the level left. The conditions noted are these: 0.5 h, 0.8 µM. In a few lines: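 Per well, in phosphate buffer (100 μL): CuCl2 400 nM, Aβ 200 nM, chelator 800 nM (1% v/v DMSO) and sodium ascorbate 10 mM, held 30 min at room temperature. Working solution with Amplex Red and HRP then added for another 30 min at room temperature. Fluorescence ex/em 530/590 nm. At least three measurements.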

Data set [4] in a line: Metal chelating activity of the compound assessed as formation of Cu2+-compound complex at 50 uM after 30 mins by UV-vis spectrometry. It counts as physicochemical. Particulars: 0.5 h; call rule not given here. In a few lines: (§1)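 UV absorption scan from 200 to 600 nm of compound in methanol, alone or with CuCl2 or FeSO4. Read after 30 min at room temperature, with compound and metal each at 50 μM final.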

Data set [5] can be described thus: Metal chelating activity of the compound assessed as formation of Fe2+-compound complex at 50 uM after 30 mins by UV-vis spectrometry. It counts as physicochemical. The conditions noted are these: 0.5 h. Summed up:
as §1

The nature of data set [6]: Metal chelating activity of the compound assessed as reduction of Cu2+-induced amyloid beta (1 to 42) (unknown origin) aggregation at 50 uM after 24 hrs by transmission electron microscopic analysis. It is filed as physicochemical. In a few lines:
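Aβ1–42 diluted in 20 mM phosphate buffer (pH 7.4) at 4 °C. Preincubated 2 min with Cu2+ (Aβ and Cu2+ each 25 μM final), then incubated 24 h at 37 °C with or without compound at 50 μM. Samples placed on carbon-coated grids for 2 min at room temperature, stained 2 min with 1% uranyl acetate, and imaged by TEM.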

Data set [7] in a line: Cytotoxicity against HEK293 cells assessed as cell viability at 0.1 uM after 48 hrs by MTT assay relative to control. It is filed as cell-based. The conditions noted are these: human, read-out: Activity. Summed up: (§2)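 HEK 293 cells grown in DMEM with 10% FBS and 1% penicillin–streptomycin at 37 °C, 5% CO2. Seeded at 5000 cells/well and cultured 24 h, then exposed 48 h to compound (DMSO stock diluted in complete medium; 0.1–100 μM final), in triplicate. MTT added for 4 h, formazan dissolved in DMSO, absorbance read at 570 nm against 630 nm reference. Mean ± SEM of 3 independent experiments.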
In general terms: Tetrazolium assays rely on reduction of a dye to a coloured formazan, in cell work by metabolically active cells.

Data set [8] is described as follows: Cytotoxicity against HEK293 cells assessed as cell viability at 1 uM after 48 hrs by MTT assay relative to control. It counts as cell-based. Particulars: human, read-out: Activity. Summed up: as §2
Data set [9] can be described thus: Cytotoxicity against HEK293 cells assessed as cell viability at 10 uM after 48 hrs by MTT assay relative to control. It is filed as cell-based. Particulars: human, read-out: Activity. In a few lines: as §2
Data set [10] in a line: Cytotoxicity against HEK293 cells assessed as cell viability at 25 uM after 48 hrs by MTT assay relative to control. It counts as cell-based. The conditions noted are these: human, read-out: Activity. Summed up: as §2
Data set [11] in a line: Cytotoxicity against HEK293 cells assessed as cell viability at 50 uM after 48 hrs by MTT assay relative to control. Particulars: human, read-out: Activity. It is filed as cell-based. Summed up:
as §2

Data set [12] is described as follows: Cytotoxicity against HEK293 cells assessed as cell viability at 100 uM after 48 hrs by MTT assay relative to control. It is filed as cell-based. Particulars: human, read-out: Activity. In a few lines:
as §2

A further data set concerns HEK293. The data set can be described thus: Cytotoxicity against HEK293 cells assessed as cell viability at 0.1 to 100 uM after 48 hrs by MTT assay relative to control. It counts as cell-based. Particulars: human, hek293, 48 h. Summed up:
as §2

Amyloid-beta precursor protein (Homo sapiens), sequence (P05067 whole entry): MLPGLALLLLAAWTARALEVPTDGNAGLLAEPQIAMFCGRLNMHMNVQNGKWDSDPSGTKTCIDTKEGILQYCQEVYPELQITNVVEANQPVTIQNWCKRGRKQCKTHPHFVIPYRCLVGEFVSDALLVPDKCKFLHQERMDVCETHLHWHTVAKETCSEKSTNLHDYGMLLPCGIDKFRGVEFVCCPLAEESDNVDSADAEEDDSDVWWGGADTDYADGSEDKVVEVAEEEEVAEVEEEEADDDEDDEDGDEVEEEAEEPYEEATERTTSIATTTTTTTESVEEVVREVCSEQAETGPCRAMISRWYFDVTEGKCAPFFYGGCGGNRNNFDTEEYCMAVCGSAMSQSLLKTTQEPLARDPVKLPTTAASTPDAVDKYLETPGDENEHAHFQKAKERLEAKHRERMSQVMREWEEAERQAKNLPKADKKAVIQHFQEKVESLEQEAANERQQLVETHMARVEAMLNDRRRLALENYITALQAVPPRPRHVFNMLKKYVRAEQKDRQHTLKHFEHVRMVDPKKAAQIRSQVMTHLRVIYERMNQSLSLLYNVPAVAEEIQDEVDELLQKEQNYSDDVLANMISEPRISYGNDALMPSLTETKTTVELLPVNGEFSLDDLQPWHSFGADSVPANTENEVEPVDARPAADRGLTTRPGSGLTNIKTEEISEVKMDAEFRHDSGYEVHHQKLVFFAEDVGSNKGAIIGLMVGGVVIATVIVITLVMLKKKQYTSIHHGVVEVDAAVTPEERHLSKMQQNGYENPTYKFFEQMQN
Cholinesterase, sequence (P81908 whole entry): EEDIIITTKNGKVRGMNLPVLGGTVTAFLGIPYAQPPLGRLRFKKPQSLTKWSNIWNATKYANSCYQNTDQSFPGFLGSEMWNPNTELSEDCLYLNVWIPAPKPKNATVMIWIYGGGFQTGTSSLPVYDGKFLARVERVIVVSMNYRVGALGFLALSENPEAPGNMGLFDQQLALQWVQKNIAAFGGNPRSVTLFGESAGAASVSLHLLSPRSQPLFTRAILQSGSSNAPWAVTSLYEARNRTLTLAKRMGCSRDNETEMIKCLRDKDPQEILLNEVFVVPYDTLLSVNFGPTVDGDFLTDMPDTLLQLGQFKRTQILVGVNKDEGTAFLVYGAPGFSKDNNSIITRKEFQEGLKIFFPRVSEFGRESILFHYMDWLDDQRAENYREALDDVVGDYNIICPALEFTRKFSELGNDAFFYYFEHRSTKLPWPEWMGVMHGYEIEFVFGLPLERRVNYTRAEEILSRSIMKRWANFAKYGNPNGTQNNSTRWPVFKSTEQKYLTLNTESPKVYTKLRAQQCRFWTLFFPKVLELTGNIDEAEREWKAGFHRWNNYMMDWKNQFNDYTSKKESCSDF
Acetylcholinesterase, sequence (O42275 whole entry): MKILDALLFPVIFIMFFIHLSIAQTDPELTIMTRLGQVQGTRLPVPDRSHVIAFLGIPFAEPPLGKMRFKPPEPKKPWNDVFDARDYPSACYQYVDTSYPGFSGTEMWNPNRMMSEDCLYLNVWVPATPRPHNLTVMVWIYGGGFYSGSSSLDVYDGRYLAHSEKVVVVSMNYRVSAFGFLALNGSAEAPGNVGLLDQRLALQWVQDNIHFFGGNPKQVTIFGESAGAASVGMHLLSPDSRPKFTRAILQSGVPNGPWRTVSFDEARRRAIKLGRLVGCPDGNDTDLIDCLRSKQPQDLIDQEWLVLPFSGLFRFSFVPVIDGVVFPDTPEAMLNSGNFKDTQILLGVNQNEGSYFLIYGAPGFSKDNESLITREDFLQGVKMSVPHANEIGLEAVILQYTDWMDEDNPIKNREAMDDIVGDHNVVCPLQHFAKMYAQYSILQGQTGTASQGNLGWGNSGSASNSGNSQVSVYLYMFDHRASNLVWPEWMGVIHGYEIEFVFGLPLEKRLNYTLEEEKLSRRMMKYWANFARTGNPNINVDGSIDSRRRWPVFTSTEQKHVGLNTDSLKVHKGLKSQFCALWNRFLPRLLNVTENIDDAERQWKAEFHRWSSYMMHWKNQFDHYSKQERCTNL

In general, IC50 refers to the concentration at which inhibition is half-maximal. As a reminder, the inhibition is the share of the control response that was lost under treatment. For `Clc1cccc(/C=C/CSSC/C=C/c2cccc(Cl)c2)c1`, the IC50 against Cholinesterase is above 100 µM; on Acetylcholinesterase, 44.2 µM. For the same compound, the inhibition in [1] amounted to 52.4%.

Turning to `COc1ccc(/C=C/C(=O)SSC(=O)/C=C/c2ccc(OC)cc2OC)c(OC)c1`, the IC50 against Cholinesterase worked out at 14.9 µM; against Acetylcholinesterase, 0.142 µM. For the same compound, the inhibition in [1] was 69%.

Regarding `COc1ccc(/C=C/CSSC/C=C/c2ccc(OC)cc2)cc1`, the IC50 on Cholinesterase came out at 59.5 µM; against Acetylcholinesterase, 8.29 µM. In addition, in [1], the inhibition was 58.5%.

Turning to `O=C(/C=C/c1cccc(Br)c1)SSC(=O)/C=C/c1cccc(Br)c1`, the IC50 is 38.7 µM on Cholinesterase and 0.54 µM at Acetylcholinesterase. The same compound returned an inhibition in data set [1] of 68.7%.

As to `O=C(/C=C/c1ccc(O)cc1)SSC(=O)/C=C/c1ccc(O)cc1`, the IC50 at Cholinesterase came to 24.5 µM; against Acetylcholinesterase it was 0.21 µM. Moreover, the inhibition in data set [1] stood at 66.4%.

Regarding `COc1ccc(/C=C/C(=O)SSC(=O)/C=C/c2ccc(OC)cc2)cc1`, the IC50 on Cholinesterase stood at 16 µM; on Acetylcholinesterase it was 0.22 µM. For the same compound, the inhibition in data set [1] was 63.5%.

Turning to `Clc1ccc(/C=C/CSSC/C=C/c2ccc(Cl)cc2)cc1`, the IC50 came out at 94.2 µM on Cholinesterase and 37 µM against Acetylcholinesterase. This compound yielded an inhibition in data set [1] of 48.2%.

Consider `COc1cc(/C=C/C(=O)CC(=O)/C=C/c2ccc(O)c(OC)c2)ccc1O` [CURCUMIN], for which the “inhibition (INH)” value in data set [2] worked out at 65.9%.

As for `COc1ccc(/C=C/CSSC/C=C/c2ccc(OC)c(OC)c2)cc1OC`, the figures for the IC50 against Cholinesterase and at Acetylcholinesterase were 55.2 µM and 1.1 µM, respectively. Besides, the inhibition in data set [1] is 61.2%.

On to `COc1cc(/C=C/CSSC/C=C/c2ccc(O)c(OC)c2)ccc1O`, for which the IC50 came out at 57.9 µM against Cholinesterase and 1.45 µM against Acetylcholinesterase. Moreover, the inhibition in data set [1] is 66.9%.

For `Oc1ccc(/C=C/CSSC/C=C/c2ccc(O)cc2)cc1`, the results for the IC50 against Cholinesterase and against Acetylcholinesterase were 63 µM and 12.3 µM, respectively. The inhibition in [1] came to 53%.

Consider `Fc1ccccc1/C=C/CSSC/C=C/c1ccccc1F`, for which the IC50 against Cholinesterase is above 100 µM; on Acetylcholinesterase, 48.7 µM. In data set [1], this compound returned an inhibition of 33.5%.

As to `O=C(/C=C/c1ccc(F)cc1)SSC(=O)/C=C/c1ccc(F)cc1`, the IC50 was 32.4 µM at Cholinesterase and 0.45 µM against Acetylcholinesterase. The inhibition in data set [1] is 62.4%.

With `O=C(/C=C/c1ccc(Cl)cc1)SSC(=O)/C=C/c1ccc(Cl)cc1`, the IC50 against Cholinesterase amounted to 35.6 µM; on Acetylcholinesterase it was 0.51 µM. In addition, the inhibition in data set [1] turned out to be 65.6%.

Turning to `Fc1cccc(/C=C/CSSC/C=C/c2cccc(F)c2)c1`, the IC50 at Cholinesterase is above 100 µM; at Acetylcholinesterase it was 53.2 µM. Besides, in data set [1], the inhibition was 44.2%.

For `Brc1cccc(/C=C/CSSC/C=C/c2cccc(Br)c2)c1`, the IC50 at Cholinesterase came to 75.4 µM; at Acetylcholinesterase, 23.7 µM. In addition, the inhibition in data set [1] stood at 39.4%.

For the compound `Brc1ccc(/C=C/CSSC/C=C/c2ccc(Br)cc2)cc1`, the IC50 is 72.5 µM on Cholinesterase and 20.9 µM on Acetylcholinesterase. The same compound yielded an inhibition in data set [1] of 37.5%.

Turning to `Fc1cccc(F)c1/C=C/CSSC/C=C/c1c(F)cccc1F`, the IC50 against Cholinesterase is above 100 µM; on Acetylcholinesterase it was 42.3 µM. This compound yielded an inhibition in data set [1] of 39.5%.

For `Clc1cc(Cl)cc(/C=C/CSSC/C=C/c2cc(Cl)cc(Cl)c2)c1`, the IC50 on Cholinesterase is above 100 µM; on Acetylcholinesterase, 64.6 µM. In data set [1], the inhibition was 47.5%.

On to `O=C(O)CN(CCN(CC(=O)O)CC(=O)O)CC(=O)O` [EDETIC ACID], for which, in data set [3], the Activity is reported as above 80%.

Take `COc1cc(/C=C/C(=O)SSC(=O)/C=C/c2ccc(O)c(OC)c2)ccc1O`: the IC50 was determined as 12.9 µM on Cholinesterase and 0.121 µM at Acetylcholinesterase. The Activity result in data set [4] is reported as “Active”; in [5], “Active”; in [3] it was 62%; in the data set with HEK293 it was “Dose-dependent effect”. Moreover, the “inhibition (INH)” value in data set [2] is reported as 78.5%; in data set [6], “Active”. The viability at 48 h, 0.1 µM in [7] was determined as 97.3%. Moreover, the viability at 48 h, 1 µM in data set [8] was 96.5%. For the same compound, in [9], the viability at 48 h, 10 µM amounted to 94.4%. The viability at 48 h, 25 µM in data set [10] was 92.3%. Besides, the viability at 48 h, 50 µM in data set [11] was determined as 90.1%. The viability at 48 h, 100 µM in [12] was 80.9%. Further, in [1], the inhibition turned out to be 71.4%.

Take `COc1ccc(/C=C/C(=O)SSC(=O)/C=C/c2ccc(OC)c(OC)c2)cc1OC`: the IC50 at Cholinesterase was determined as 13.6 µM; against Acetylcholinesterase it was 0.056 µM. The Activity entry is “Active” in data set [4], “Active” in [5], 72% in [3] and “Dose-dependent effect” with HEK293. Besides, the “inhibition (INH)” value is given as 80.9% in [2] and “Active” in data set [6]. The viability at 48 h, 0.1 µM in data set [7] turned out to be 98.9%. Further, the viability at 48 h, 1 µM in data set [8] was 96.1%. For the same compound, in [9], the viability at 48 h, 10 µM was 95.4%. Moreover, in data set [10], the viability at 48 h, 25 µM amounted to 95.7%. Moreover, the viability at 48 h, 50 µM in data set [11] came to 92.8%. Besides, the viability at 48 h, 100 µM in [12] stood at 88.6%. Also, the inhibition in data set [1] is 74.2%.

As for `O=C(/C=C/c1ccc(Br)cc1)SSC(=O)/C=C/c1ccc(Br)cc1`, the IC50 came out at 37.2 µM at Cholinesterase and 0.34 µM at Acetylcholinesterase. In data set [1], this compound had an inhibition of 52.2%.
